Measurements of several laboratories.
Compare with care: the assays were run in different laboratories.
HTR1E: 5-hydroxytryptamine receptor 1E (HTR1E, Homo sapiens, UniProt P28566)
BACE1: Beta-secretase 1 (BACE1, Homo sapiens, UniProt P56817)

SMILES | target | effect on | mode | method | measurement | value
CC(N)Cc1c[nH]c2ccc(OCc3cccs3)cc12 (stereo not drawn) | HTR1E | G protein activation | agonist | BRET | EC50 | 3.99 µM
CNC(=O)c1ccc(-c2cnn3ccc(C(=O)N(C)c4ccc(Cl)c(C(=O)OC)c4)cc23)cc1 | Wee1-like protein kinase (WEE1, Homo sapiens, UniProt P30291) | enzyme activity | inhibitor | – | IC50 | > 30 µM
Cc1c2oc3c(C)ccc(C(=O)N[C@@H]4C(=O)N[C@H](C(C)C)C(=O)N5CCC[C@H]5C(=O)N(C)CC(=O)N(C)[C@@H](C(C)C)C(=O)O[C@@H]4C)c3nc-2c(C(=O)N[C@@H]2C(=O)N[C@H](C(C)C)C(=O)N3CCC[C@H]3C(=O)N(C)CC(=O)N(C)[C@@H](C(C)C)C(=O)O[C@@H]2C)c(N)c1=O | Palmitoyl-protein thioesterase 1 (Homo sapiens, UniProt P50897) | binding | – | MST | Kd | 0.235 µM
Cn1cc(-c2cc(C(=O)NN=Cc3cccc([N+](=O)[O-])c3)no2)c2ccccc21 | BACE1 | enzyme activity | inhibitor | FRET | IC50 | > 100 µM
COC(=O)c1cc(N(C)C(=O)c2ccn3ncc(-c4ccc(C(=O)O)cc4)c3c2)ccc1Cl | Epidermal growth factor receptor (EGFR, Homo sapiens, UniProt P00533) | enzyme activity | inhibitor | – | IC50 | > 30 µM
O=C(O)C(F)(F)C(F)(F)C(F)(F)C(F)(F)C(F)(F)C(F)(F)C(F)(F)F | Aldo-keto reductase family 1 member C4 (AKR1C4, Homo sapiens, UniProt P17516) | enzyme activity | inhibitor | – | IC50 | ≥ 50 µM
C=CC(=O)N[C@H]1C=C(C)c2c(-c3cnc4ccccc4c3)c3c(N)ncnc3n2C1 | Epidermal growth factor receptor (EGFR, Homo sapiens, UniProt P00533, L858R/T790M) | enzyme activity | inhibitor | – | IC50 | 0.0011 µM
CC[C@H](C)[C@H](NC(=O)[C@H](CO)NC(=O)CNC(=O)[C@@H](NC(=O)[C@@H](NC(=O)[C@@H](NC(=O)CN)[C@@H](C)O)C(C)C)[C@@H](C)O)C(=O)N[C@@H](CC(C)C)C(=O)N[C@H](C(=O)N1CCC[C@H]1C(=O)N[C@H](C(=O)N[C@@H](CC(=O)O)C(=O)N[C@@H](Cc1ccc(O)cc1)C(=O)NCC(=O)N[C@H]1CSSC[C@@H](C(=O)N[C@@H](CO)C(=O)N[C@H](C(=O)N[C@@H](C)C(=O)N[C@@H](CCSC)C(=O)N[C@@H](Cc2ccc(O)cc2)C(=O)NCC(=O)NCC(=O)N[C@H](C(=O)N[C@H](C(=O)N[C@@H](CC(=O)O)C(=O)N2CCC[C@H]2C(=O)N[C@H](C(=O)N[C@@H](CCCNC(=N)N)C(=O)N[C@@H](Cc2ccccc2)C(=O)N2CCC[C@H]2C(=O)N[C@@H](CC(N)=O)C(=O)N[C@@H](C)C(=O)N[C@@H](Cc2c[nH]c3ccccc23)C(=O)N[C@@H](CCCNC(=N)N)C(=O)N[C@@H](CCC(=O)O)C(=O)N[C@@H](CC(C)C)C(=O)O)[C@@H](C)CC)[C@@H](C)CC)C(C)C)C(C)C)NC(=O)[C@H](CC(C)C)NC(=O)[C@H](Cc2ccccc2)NC(=O)[C@@H]2CCCN2C(=O)[C@H](CC(N)=O)NC(=O)[C@H](Cc2ccccc2)NC1=O)[C@@H](C)CC)[C@@H](C)O | Neutrophil elastase (ELANE, Homo sapiens, UniProt P08246) | enzyme activity | inhibitor | – | IC50 | > 100 µM
CNC(=O)c1ccc(-c2cnn3ccc(C(=O)N(C)c4ccc(Cl)c(C(=O)O)c4)cc23)cc1 | Non-receptor tyrosine-protein kinase TYK2 (TYK2, Homo sapiens, UniProt P29597) | enzyme activity | inhibitor | – | IC50 | > 30 µM
COc1cccc(C=NNC(=O)c2cc(-c3cn(C)c4ccccc34)on2)c1OC | BACE1 | enzyme activity | inhibitor | FRET | IC50 | 8.28 µM
c1ccc(-c2nnc(CN3CCN(c4ccccc4)CC3)o2)cc1 | BACE1 | enzyme activity | inhibitor | FRET | IC50 | 4.79 µM
CCN(CC)C(=O)N[C@H]1C[C@@H]2c3cccc4[nH]cc(c34)C[C@H]2N(C)C1 | HTR1E | G protein activation | agonist | BRET | EC50 | 1.81 µM
